Legend:
[1] = target: Muscarinic acetylcholine receptor M2 (Homo sapiens, UniProt P08172); experiment: Activity at human M2 receptor
[2] = Drug metabolism in dog cryopreserved hepatocytes assessed as metabolite M6 formation; assay type: ADME, cell-based, Canis lupus familiaris, Hepatocyte
[3] = target: Muscarinic acetylcholine receptor M1 (Rattus norvegicus, UniProt P08482); experiment: Activity at rat M1 receptor
[4] = target: Muscarinic acetylcholine receptor M3 (Rattus norvegicus, UniProt P08483); experiment: Activity at rat M3 receptor
Muscarinic acetylcholine receptor M3, sequence (P08483 whole entry): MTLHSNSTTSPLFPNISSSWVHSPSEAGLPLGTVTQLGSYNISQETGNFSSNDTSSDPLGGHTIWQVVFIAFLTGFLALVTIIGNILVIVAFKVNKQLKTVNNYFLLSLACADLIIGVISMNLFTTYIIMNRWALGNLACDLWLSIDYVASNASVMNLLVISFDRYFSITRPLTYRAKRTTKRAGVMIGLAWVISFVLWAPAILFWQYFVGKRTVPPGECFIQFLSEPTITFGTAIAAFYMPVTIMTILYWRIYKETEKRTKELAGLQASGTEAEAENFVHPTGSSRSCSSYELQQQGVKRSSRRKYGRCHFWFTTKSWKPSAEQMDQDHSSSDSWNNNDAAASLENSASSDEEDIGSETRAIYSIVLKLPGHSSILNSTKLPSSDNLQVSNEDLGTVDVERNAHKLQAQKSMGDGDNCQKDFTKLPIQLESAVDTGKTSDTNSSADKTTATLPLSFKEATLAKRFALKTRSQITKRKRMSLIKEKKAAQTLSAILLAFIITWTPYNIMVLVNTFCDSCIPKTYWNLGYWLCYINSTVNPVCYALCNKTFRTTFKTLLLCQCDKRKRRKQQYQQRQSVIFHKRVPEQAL

CYP3A4 = CYP3A4 (Homo sapiens, UniProt P08684); experiment: Induction of CYP3A4 in cryopreserved human hepatocytes measured after 48 hrs; assay type: ADME, cell-based
CYP3A4, sequence (P08684 whole entry): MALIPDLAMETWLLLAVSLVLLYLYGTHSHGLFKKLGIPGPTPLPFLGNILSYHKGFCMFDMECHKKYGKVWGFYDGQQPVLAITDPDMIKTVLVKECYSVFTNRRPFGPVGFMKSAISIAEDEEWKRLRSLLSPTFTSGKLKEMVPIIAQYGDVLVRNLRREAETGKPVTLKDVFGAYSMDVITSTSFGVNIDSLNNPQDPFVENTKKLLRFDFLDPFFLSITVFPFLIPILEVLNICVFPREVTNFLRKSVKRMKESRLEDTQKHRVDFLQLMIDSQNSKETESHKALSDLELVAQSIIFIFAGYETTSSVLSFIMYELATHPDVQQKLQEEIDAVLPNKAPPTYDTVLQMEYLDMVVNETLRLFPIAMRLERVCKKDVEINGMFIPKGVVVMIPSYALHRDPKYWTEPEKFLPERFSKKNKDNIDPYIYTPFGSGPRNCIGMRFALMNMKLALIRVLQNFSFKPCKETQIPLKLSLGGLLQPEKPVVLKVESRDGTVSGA
Outline: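 Cryopreserved human hepatocytes incubated for 48 hr, with enzyme activity as read-out. Induction expressed as EC50 and Emax.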

[5] = Drug metabolism in human cryopreserved hepatocytes assessed as metabolite M1 formation; assay type: ADME, cell-based, Hepatocyte
[6] = Drug metabolism in rat cryopreserved hepatocytes assessed as metabolite M6 formation; assay type: ADME, cell-based, Hepatocyte
[7] = Brain to plasma permeability coefficient, Kp of the compound in dog at 3 mg/kg, iv or po at 2 hrs post dose; assay type: ADME, organism-based, Canis lupus familiaris
Outline: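 Dog terminal study, with brain, plasma and CSF collected at 2.0 hr. Brain:plasma Kp, Kp,uu and Ccsf:Cplasma,u were derived.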

[8] = Drug metabolism in human cryopreserved hepatocytes assessed as metabolite M6 formation; assay type: ADME, cell-based, Hepatocyte
[9] = Ratio of unbound brain to plasma concentration in dog at 3 mg/kg, iv or po at 2 hrs post dose; assay type: ADME, organism-based, Canis lupus familiaris
Outline: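 CNS penetration in dog by terminal study at 2.0 hr. Brain:plasma Kp, Kp,uu and unbound CSF:plasma ratio determined.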

Cytochrome P450 2D6 = Cytochrome P450 2D6 (Homo sapiens, UniProt P10635); experiment: Inhibition of CYP2D6 (unknown origin); assay type: ADME
Cytochrome P450 2D6, sequence (P10635 whole entry): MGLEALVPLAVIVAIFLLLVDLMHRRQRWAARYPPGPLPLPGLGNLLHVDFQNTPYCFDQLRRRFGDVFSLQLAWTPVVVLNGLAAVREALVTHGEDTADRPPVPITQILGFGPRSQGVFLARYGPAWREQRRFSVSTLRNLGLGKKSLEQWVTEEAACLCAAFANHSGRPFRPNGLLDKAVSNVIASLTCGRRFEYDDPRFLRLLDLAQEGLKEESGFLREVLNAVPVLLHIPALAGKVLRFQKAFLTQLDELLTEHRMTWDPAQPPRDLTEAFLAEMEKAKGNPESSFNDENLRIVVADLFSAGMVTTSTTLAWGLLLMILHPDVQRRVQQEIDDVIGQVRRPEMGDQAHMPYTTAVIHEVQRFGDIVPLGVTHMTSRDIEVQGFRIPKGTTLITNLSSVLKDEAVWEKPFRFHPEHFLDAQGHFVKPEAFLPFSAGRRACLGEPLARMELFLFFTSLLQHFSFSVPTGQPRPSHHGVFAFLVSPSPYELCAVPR

[10] = target: Muscarinic acetylcholine receptor M5 (Rattus norvegicus, UniProt P08911); experiment: Activity at rat M5 receptor
Muscarinic acetylcholine receptor M5, sequence (P08911 whole entry): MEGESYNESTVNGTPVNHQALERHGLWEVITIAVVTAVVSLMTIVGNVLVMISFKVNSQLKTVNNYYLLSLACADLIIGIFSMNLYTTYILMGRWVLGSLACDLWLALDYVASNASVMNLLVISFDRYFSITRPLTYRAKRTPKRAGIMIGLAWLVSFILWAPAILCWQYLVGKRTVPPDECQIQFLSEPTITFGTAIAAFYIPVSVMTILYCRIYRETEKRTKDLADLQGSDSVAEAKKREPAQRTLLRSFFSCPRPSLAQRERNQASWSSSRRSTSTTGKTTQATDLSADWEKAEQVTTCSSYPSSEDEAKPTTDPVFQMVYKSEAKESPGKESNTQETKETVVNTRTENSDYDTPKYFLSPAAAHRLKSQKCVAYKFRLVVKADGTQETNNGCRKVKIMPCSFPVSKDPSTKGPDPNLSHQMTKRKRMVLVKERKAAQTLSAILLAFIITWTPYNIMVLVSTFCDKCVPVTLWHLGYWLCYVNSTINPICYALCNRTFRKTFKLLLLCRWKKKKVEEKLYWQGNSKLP

[11] = Brain to plasma permeability coefficient, Kp of the compound in Sprague-Dawley rat at 0.1 to 0.2 mg/kg, iv measured at 0.25 hrs post dose; assay type: ADME, organism-based
Outline: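 Sprague-Dawley rats were dosed IV at 0.1–0.2 mg/kg, with brain and plasma sampled at 0.25 hr. Brain:plasma Kp was calculated, with Kp,uu where unbound fractions were available.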

[12] = Drug metabolism in cynomolgus monkey cryopreserved hepatocytes assessed as metabolite M8 formation; assay type: ADME, cell-based, Macaca fascicularis, Hepatocyte
[13] = target: Muscarinic acetylcholine receptor M2 (Rattus norvegicus, UniProt P10980); experiment: Activity at rat M2 receptor
Muscarinic acetylcholine receptor M2 (Rattus norvegicus, UniProt P10980), sequence (P10980 whole entry): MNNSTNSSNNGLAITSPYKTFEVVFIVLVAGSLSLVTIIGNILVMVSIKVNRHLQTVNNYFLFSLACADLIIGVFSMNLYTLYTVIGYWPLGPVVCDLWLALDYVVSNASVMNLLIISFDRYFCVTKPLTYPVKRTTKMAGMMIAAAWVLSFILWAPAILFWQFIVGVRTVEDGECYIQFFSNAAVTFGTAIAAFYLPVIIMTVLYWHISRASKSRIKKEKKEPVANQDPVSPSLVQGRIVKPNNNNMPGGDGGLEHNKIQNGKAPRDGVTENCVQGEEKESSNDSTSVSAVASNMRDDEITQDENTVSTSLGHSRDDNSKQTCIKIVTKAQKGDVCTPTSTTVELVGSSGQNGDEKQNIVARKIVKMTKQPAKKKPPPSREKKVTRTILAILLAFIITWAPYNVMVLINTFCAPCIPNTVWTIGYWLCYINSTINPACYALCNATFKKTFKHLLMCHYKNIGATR

Salmonella typhimurium = experiment: Mutagenicity in Salmonella typhimurium TA100 in presence of S9 fraction by mini-Ames test; assay type: toxicity; details: salmonella enterica subsp. enterica serovar typhimurium
Outline: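 Mini-Ames mutagenicity assay in Salmonella typhimurium strains TA98 and TA100, run with and without S9 metabolic activation.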

[14] = Unbound brain concentration in rat; assay type: ADME, tissue-based
[15] = target: Muscarinic acetylcholine receptor M4 (Rattus norvegicus, UniProt P08485); experiment: Positive allosteric modulation of rat M4 receptor assessed as increase in acetylcholine-induced calcium mobilization; assay type: functional
Muscarinic acetylcholine receptor M4, sequence (P08485 whole entry): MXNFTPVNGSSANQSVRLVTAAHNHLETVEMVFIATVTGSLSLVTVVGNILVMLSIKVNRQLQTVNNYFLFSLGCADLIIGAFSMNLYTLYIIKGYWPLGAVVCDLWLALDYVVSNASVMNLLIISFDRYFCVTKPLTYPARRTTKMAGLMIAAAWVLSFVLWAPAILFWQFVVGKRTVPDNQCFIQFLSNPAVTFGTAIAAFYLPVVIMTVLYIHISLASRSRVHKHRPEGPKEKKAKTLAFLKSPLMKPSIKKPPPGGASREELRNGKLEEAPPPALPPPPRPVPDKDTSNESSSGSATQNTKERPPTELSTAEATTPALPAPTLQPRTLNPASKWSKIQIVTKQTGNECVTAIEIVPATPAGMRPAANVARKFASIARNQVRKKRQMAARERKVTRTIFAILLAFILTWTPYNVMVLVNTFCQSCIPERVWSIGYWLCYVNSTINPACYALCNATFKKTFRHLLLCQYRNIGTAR
Outline: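 M4 PAM concentration-response curves measured by calcium mobilization at the stated species' receptor. Potency reported as EC50/pEC50 and efficacy as % of acetylcholine maximum.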

[16] = Drug metabolism in dog cryopreserved hepatocytes assessed as metabolite M5 formation; assay type: ADME, cell-based, Canis lupus familiaris, Hepatocyte
[17] = Drug metabolism in cynomolgus monkey cryopreserved hepatocytes assessed as metabolite M7 formation; assay type: ADME, cell-based, Macaca fascicularis, Hepatocyte
[18] = Drug metabolism in cynomolgus monkey cryopreserved hepatocytes assessed as metabolite M1 formation; assay type: ADME, cell-based, Macaca fascicularis, Hepatocyte
[19] = Drug metabolism in rat cryopreserved hepatocytes assessed as metabolite M5 formation; assay type: ADME, cell-based, Hepatocyte

Muscarinic acetylcholine receptor M2 (Homo sapiens, UniProt P08172), sequence (P08172 whole entry): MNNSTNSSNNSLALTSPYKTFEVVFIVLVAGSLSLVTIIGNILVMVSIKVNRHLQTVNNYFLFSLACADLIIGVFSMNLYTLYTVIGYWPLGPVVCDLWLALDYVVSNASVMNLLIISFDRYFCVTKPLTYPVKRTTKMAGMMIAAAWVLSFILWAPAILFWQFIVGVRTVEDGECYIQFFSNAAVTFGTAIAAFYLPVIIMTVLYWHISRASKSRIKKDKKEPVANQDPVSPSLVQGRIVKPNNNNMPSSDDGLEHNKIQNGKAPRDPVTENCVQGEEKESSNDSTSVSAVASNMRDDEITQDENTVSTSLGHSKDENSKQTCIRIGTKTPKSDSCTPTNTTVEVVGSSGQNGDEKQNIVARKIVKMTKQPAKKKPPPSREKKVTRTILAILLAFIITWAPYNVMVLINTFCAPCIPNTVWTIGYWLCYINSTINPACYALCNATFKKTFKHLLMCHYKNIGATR
Muscarinic acetylcholine receptor M1, sequence (P08482 whole entry): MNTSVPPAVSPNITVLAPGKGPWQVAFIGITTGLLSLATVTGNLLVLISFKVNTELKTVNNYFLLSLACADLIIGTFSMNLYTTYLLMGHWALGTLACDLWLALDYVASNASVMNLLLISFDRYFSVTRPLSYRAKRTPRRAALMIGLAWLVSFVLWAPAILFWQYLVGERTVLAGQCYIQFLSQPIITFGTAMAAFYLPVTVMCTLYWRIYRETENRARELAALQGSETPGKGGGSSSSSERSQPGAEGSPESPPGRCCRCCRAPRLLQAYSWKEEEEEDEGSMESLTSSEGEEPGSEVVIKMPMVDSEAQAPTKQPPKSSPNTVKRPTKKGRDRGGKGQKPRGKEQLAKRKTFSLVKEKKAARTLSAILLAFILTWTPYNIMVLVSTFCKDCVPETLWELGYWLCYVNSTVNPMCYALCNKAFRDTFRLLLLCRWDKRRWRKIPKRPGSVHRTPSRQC

Cc1nnc2sc(C(=O)NCc3ccc(-c4cccnc4F)cc3)c(N)c2c1C
EC50 [1]: > 30 µM | Drug metabolism [2]: Metabolite_Detected | EC50 [3]: > 30 µM | EC50 [4]: > 30 µM | EC50 at 48 h (CYP3A4): > 50 µM | Drug metabolism [5]: Metabolite_Detected | Drug metabolism [6]: Metabolite_Detected | Kp [7]: 0.74 | Drug metabolism [8]: Metabolite_Detected | K(p,uu,brain) [9]: 2.6 | IC50 (Cytochrome P450 2D6): 19 µM | EC50 [10]: > 30 µM | Kp [11]: 0.11 | Drug metabolism [12]: Metabolite_Detected | EC50 [13]: > 30 µM | Activity (Salmonella typhimurium): Non-Toxic | fraction unbound [14]: 0.02 | EC50 ([15]; read-out: EC50): 0.0135 µM | EC50 ([15]; read-out: pEC50 (converted)): 0.0117 µM | Drug metabolism [16]: Metabolite_Detected | Drug metabolism [17]: Metabolite_Detected | Drug metabolism [18]: Metabolite_Detected | Drug metabolism [19]: Metabolite_Detected

— ChEMBL document CHEMBL4028836, “Optimization of M4 positive allosteric modulators (PAMs): The discovery of VU0476406, a non-human primate in vivo tool compound for translational pharmacology” (Bioorg Med Chem Lett, 2017)
